Data taken from PMC3186881 (Chemico-biological interactions, 2011).
Peptide text beside a SMILES is read from it. * marks the point of attachment. Cbz = O=C(OCc1ccccc1)*; CH2F = FC*

What was measured:
[1] = tested on: Jurkat cells; test: DNA fragmentation; assay type: cell-based; conditions: 24 h
[2] = tested on: Jurkat cells; test: Cell viability by trypan blue exclusion; assay type: cell-based; conditions: for cell viability (trypan blue exclusion): 100 nM
[3] = target: caspase-like (C-L) activity of the proteasome (Homo sapiens, UniProt P28072); test: Caspase-like proteasome activity in treated Jurkat cells; assay type: cell-based; conditions: for inhibition of C-L activity: Jurkat cells, equipotent concentrations (4.5 μM NPI-2078, 1 μM NPI-2104, 25 nM marizomib)
How it was run: (§1)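 Jurkat cells dosed 1 h or 12 h at equipotent concentrations chosen from 24 h DNA-fragmentation dose-response. Caspase-like activity read as z-LLE-amc hydrolysis; trypsin-like as […] hydrolysis. Fluorescence at ex 380/em 460 nm (RFU), normalized to DMSO-treated cells as 100%. Mean ± SD of three independent experiments; two-way ANOVA with Bonferroni post-test.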

[4] = target: trypsin-like (T-L) activity of the proteasome (Homo sapiens, UniProt Q99436); test: Trypsin-like proteasome activity in treated Jurkat cells; assay type: cell-based
How it was run: as §1

[5] = target: chymotrypsin-like (CT-L) activity of the proteasome (Homo sapiens, UniProt P28074); test: Chymotrypsin-like proteasome activity in treated Jurkat cells; assay type: cell-based; conditions: for CT-L activity over time (recovery or sustained inhibition): 1 h to 16 h
[6] = tested on: Jurkat cells; test: Intracellular superoxide levels; assay type: cell-based; conditions: 100 nM; for ROS levels (superoxide and hydrogen peroxide): time course; for increase of intracellular superoxide compared to diluent: 16 h
How it was run: (§2)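 Jurkat cells treated at 100 nM over a time course up to 16 h. Stained 30 min in the dark with dihydroethidine (superoxide, FL-3) or CM-H2DCF-DA (hydrogen peroxide, FL-1); flow cytometry, mean fluorescence reported. Compared with DMSO-treated cells by ANOVA and Bonferroni post-test.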

[7] = tested on: caspase-8; test: Caspase-8 activation by western blot; assay type: cell-based; conditions: Jurkat cells, 6 h
How it was run: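 Jurkat cells treated 6 h at 100 nM. Lysates from 5x10^6 cells; 50 μg protein run on SDS-PAGE, transferred to nitrocellulose, probed with caspase-8 antibody (1:500) detecting pro- and cleaved forms, then secondary (1:5000). Antibodies in 5% milk/TBS, 0.005% Tween; ECL detection. Densitometry given as cleaved:pro-caspase-8 ratio.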

[8] = tested on: Jurkat cells; test: Intracellular hydrogen peroxide levels; assay type: cell-based; conditions: 100 nM, time course
How it was run: as §2

[9] = tested on: Jurkat cells; test: Cell size by forward scatter versus side scatter; assay type: cell-based; conditions: 100 nM, 24 h
How it was run: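 Jurkat cells treated 24 h, then analysed by flow cytometry. Cell size judged on forward- versus side-scatter plots, with a gate set on the DMSO control population to detect size shifts after treatment.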

[10] = tested on: β5 protein (chymotryptic-like subunit of the proteasome); test: β5 subunit protein level by western blot; assay type: cell-based; conditions: Jurkat cells, 100 nM, 1, 6 and 12 h
[11] = tested on: PARP; test: PARP cleavage by western blot; assay type: cell-based; conditions: Jurkat cells, 100 nM, 16 h
How it was run: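 Jurkat cells exposed to 100 nM for 16 h. Lysates from 5x10^6 cells; 50 μg protein by SDS-PAGE, nitrocellulose transfer, PARP antibody 1:2000, secondary 1:5000, diluted in 5% milk/TBS with 0.005% Tween; ECL detection. Cleaved PARP band quantified by densitometry, normalized to actin.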

[12] = tested on: Jurkat cells; test: Nuclear morphology by Hoechst staining; assay type: cell-based; conditions: 100 nM, 24 h
How it was run: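 Jurkat cells exposed 24 h at 100 nM; 10,000 cells stained with 5 μM Hoechst 33342 for 20 min, cytocentrifuged onto slides and examined by fluorescence microscopy for nuclear shrinkage and fragmentation.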

[13] = tested on: proteasomal activities; conditions: leukemia cells; cited from earlier work
[14] = equipotent concentrations (4.5 μM NPI-2078, 1 μM NPI-2104, 25 nM marizomib), 12 h
[15] = equipotent concentrations (4.5 μM NPI-2078, 1 μM NPI-2104, 25 nM marizomib), 1 h
[16] = equipotent concentrations (4.5 μM NPI-2078, 1 μM NPI-2104, 25 nM marizomib)

CC[C@H](C)[C@H](NC(=O)OCc1ccccc1)C(=O)N[C@@H](CCC(=O)OC)C(=O)N[C@H](C(=O)N[C@@H](CC(=O)OC)C(=O)CF)[C@@H](C)O [z-IETD-fmk] (Cbz-IE(OMe)TD(OMe)-CH2F)
effect of caspase-8 inhibitor pretreatment on analog-induced DNA fragmentation ([1]; 25 μM z-IETD-fmk 30 min before 100 nM analogs): prevented

CC12OC(=O)C1(C(O)C1C=CCCC1)NC(=O)C2CCSC#N (stereo not drawn) [NPI-2104]
cell viability (trypan blue exclusion) ([2]; 24 h): did not affect viability
inhibition of C-L activity ([3]; 1 h): ≥ 95%
inhibition of C-L activity ([3]; 12 h): > 65%
inhibition of T-L activity ([4]; equipotent concentrations (1 μM NPI-2104, 25 nM marizomib), 1 h): 11%
inhibition of T-L activity [4, 14]: > 30%
inhibition of CT-L activity ([5]; 100 nM, 1 h): about 90%
CT-L activity over time (recovery or sustained inhibition) ([5]; 100 nM): recovered
CT-L activity, % of control ([5]; 100 nM, 12 h): 64.5%
CT-L activity, % of control ([5]; equipotent concentration (1 μM NPI-2104), 12 h): 28.6%
CT-L activity, % of control [5, 15]: 10%
inhibition of CT-L activity [5, 14]: 70%
ROS levels (superoxide and hydrogen peroxide) [6]: weak
caspase-8 activation (cleavage of pro-caspase-8) ([7]; 100 nM): weakly activated
caspase-8 activation (cleavage of pro-caspase-8) [7, 16]: caspase-8 activation occurred

CC12OC(=O)C1(C(O)C1C=CCCC1)NC(=O)C2CCI (stereo not drawn) [NPI-2070]
hydrogen peroxide levels compared to diluent [8]: steadily increased
increase of intracellular superoxide compared to diluent [6]: over 7 fold

CC12OC(=O)C1(C(O)C1C=CCCC1)NC(=O)C2CCBr (stereo not drawn) [NPI-2053]
hydrogen peroxide levels compared to diluent [8]: steadily increased
increase of intracellular superoxide compared to diluent [6]: over 7 fold

CC(=O)N[C@@H](CS)C(=O)O [NAC, N-acetyl cysteine, reference compound]
toxicity as single agent ([2]; 24 mM): did not have toxic effects
effect of antioxidant pretreatment on viability loss by LG analogs ([2]; 24 mM NAC before 100 nM analogs, 24 h): offered protection
effect of antioxidant pretreatment on DNA fragmentation induced by LG analogs ([1]; 24 mM NAC before 100 nM analogs): attenuated

Cc1ccc(S(=O)(=O)OCCC2C(=O)NC3(C(O)C4C=CCCC4)C(=O)OC23C)cc1 (stereo not drawn) [NPI-2151]
hydrogen peroxide levels compared to diluent [8]: steadily increased
increase of intracellular superoxide compared to diluent [6]: over 7 fold

CC12OC(=O)C1(C(O)C1C=CCCC1)NC(=O)C2CCN=[N+]=[N-] (stereo not drawn) [NPI-2078]
cell viability (trypan blue exclusion) ([2]; 24 h): did not affect viability
change in cell size compared to control population [9]: did not show a large change in cell size
inhibition of C-L activity ([3]; 1 h): ≥ 95%
inhibition of C-L activity ([3]; 12 h): > 65%
level of β5 protein [10]: Neither inhibitor decreased levels of β5 protein
inhibition of T-L activity [4, 14]: ~5%
CT-L activity, % of control [5, 15]: 10%
inhibition of CT-L activity [5, 14]: 70%
ROS levels (superoxide and hydrogen peroxide) [6]: weak
caspase-8 activation (cleavage of pro-caspase-8) [7, 16]: caspase-8 activation occurred

C[C@@]12OC(=O)[C@]1([C@@H](O)[C@@H]1C=CCCC1)NC(=O)[C@@H]2CCCl [marizomib, Marizomib, reference compound]
PARP cleavage [11]: PARP cleavage occurred
nuclear morphology (Hoechst staining) [12]: shrinkage and fragmentation of the DNA
profile of inhibition of proteasome activities [13]: blocking the CT-L and C-L activities potently, while T-L activity is inhibited to a lesser extent
change in cell size compared to control population [9]: altered cell size
inhibition of C-L activity ([3]; 12 h): sustained
inhibition at 0.025 µM ([3]; Jurkat, read-out: inhibition of C-L activity): 88%
level of β5 protein [10]: Neither inhibitor decreased levels of β5 protein
inhibition of CT-L activity [5, 14]: sustained
caspase-8 activation (cleavage of pro-caspase-8) [7, 16]: caspase-8 activation occurred

CC12OC(=O)C1(C(O)C1CCCCC1)NC(=O)C2CCCl (stereo not drawn) [NPI-2056]
cell viability (trypan blue exclusion) ([2]; 24 h): more viable cells
hydrogen peroxide levels compared to diluent [8]: steadily increased
DNA fragmentation ([1]; 100 nM): less DNA fragmentation
CT-L activity over time (recovery or sustained inhibition) ([5]; 100 nM): partial recovery
increase of intracellular superoxide compared to diluent [6]: over 7 fold
